Measurements: ChEMBL document CHEMBL5724801, “EUbOPEN Chemogenomics Library - Multiplex” (2024)
“And” between values parts separate entries of the source, which are not always exact repeats. Identical values can stand only once.

System: U2OS
Experiment: Multiplex assay against U2OS
Format: toxicity, cell-based
Conditions: human
Outline: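 At seeding, live cells were stained with Hoechst33342, BioTracker Green Microtubule Cytoskeleton Dye, MitoTracker Red and Annexin V Alexa Fluor 680. After compound addition they were imaged on a CQ1 microscope at 37°C and 5% CO2, and CellPathfinder machine-learning gating sorted them into Hoechst high-intensity objects or normal cells, with normal cells further split into healthy, pyknosed or fragmented nuclei and pyknosed cells into mitotic or apoptotic. Tubulin, mitochondrial-mass and membrane-permeability phenotypes are given as per cents of cells with healthy nuclei.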

[1] = 12 h, 1 µM, compound concentration 1 uM
[2] = 12 h, 10 µM, compound concentration 10 uM
[3] = 24 h, 1 µM, compound concentration 1 uM
[4] = 24 h, 10 µM, compound concentration 10 uM
[5] = 48 h, 1 µM, compound concentration 1 uM
[6] = 48 h, 10 µM, compound concentration 10 uM

## C[C@H]1[C@H]2CC[C@H]3[C@@H]4CC=C5C[C@@H](N(C)C)CC[C@]5(C)[C@H]4CC[C@]23CN1C [CONESSINE]
[1]
  Population Apoptotic (%): 80% and 58%
  Population Fragmented Nuclei (%): 23% and 16%
  Population Healthy Nuclei (%): 70% and 73%
  Population Hoechst High Intensity Objects (%): 2% and 1%
  Population Membrane Permeable-Phenotype (%): 5%
  Population Mitochondria Different-Phenotype (%): 1% and 2%
  Population Mitotic Cells (%): 20% and 41%
  Population Normal (%): 97% and 98%
  Population Pyknosed Nuclei (%): 6% and 9%
  Population Tubulin-Different-Phenotype (%): 2% and 3%
  Total Cell Count: 248 and 124
[2]
  Population Apoptotic (%): 55% and 100%
  Population Fragmented Nuclei (%): 19% and 17%
  Population Healthy Nuclei (%): 71% and 68%
  Population Hoechst High Intensity Objects (%): 2% and 0%
  Population Membrane Permeable-Phenotype (%): 5% and 8%
  Population Mitochondria Different-Phenotype (%): 0% and 5%
  Population Normal (%): 97% and 99%
  Population Pyknosed Nuclei (%): 8% and 13%
  Population Tubulin-Different-Phenotype (%): 1% and 6%
  Total Cell Count: 237 and 107
[3]
  Population Apoptotic (%): 90% and 100%
  Population Fragmented Nuclei (%): 18% and 11%
  Population Healthy Nuclei (%): 74% and 81%
  Population Hoechst High Intensity Objects (%): 2% and 1%
  Population Membrane Permeable-Phenotype (%): 6% and 8%
  Population Mitochondria Different-Phenotype (%): 1% and 5%
  Population Mitotic Cells (%): 9% and 0%
  Population Normal (%): 97% and 98%
  Population Pyknosed Nuclei (%): 7%
  Population Tubulin-Different-Phenotype (%): 3% and 7%
  Total Cell Count: 307 and 153
[4]
  Population Apoptotic (%): 65% and 100%
  Population Fragmented Nuclei (%): 20% and 19%
  Population Healthy Nuclei (%): 71%
  Population Hoechst High Intensity Objects (%): 2% and 4%
  Population Membrane Permeable-Phenotype (%): 2% and 10%
  Population Mitochondria Different-Phenotype (%): 0% and 4%
  Population Normal (%): 97% and 95%
  Population Pyknosed Nuclei (%): 7% and 8%
  Population Tubulin-Different-Phenotype (%): 1% and 9%
  Total Cell Count: 265 and 134
[5]
  Population Apoptotic (%): 83% and 86%
  Population Fragmented Nuclei (%): 16%
  Population Healthy Nuclei (%): 79% and 73%
  Population Hoechst High Intensity Objects (%): 2%
  Population Membrane Permeable-Phenotype (%): 4%
  Population Mitochondria Different-Phenotype (%): 2% and 0%
  Population Mitotic Cells (%): 16% and 13%
  Population Normal (%): 97%
  Population Pyknosed Nuclei (%): 4% and 9%
  Population Tubulin-Different-Phenotype (%): 1% and 2%
  Total Cell Count: 430 and 227
[6]
  Population Apoptotic (%): 89% and 85%
  Population Fragmented Nuclei (%): 19% and 15%
  Population Healthy Nuclei (%): 73% and 72%
  Population Hoechst High Intensity Objects (%): 1% and 6%
  Population Membrane Permeable-Phenotype (%): 4% and 9%
  Population Mitochondria Different-Phenotype (%): 2% and 5%
  Population Mitotic Cells (%): 10% and 15%
  Population Normal (%): 98% and 93%
  Population Pyknosed Nuclei (%): 7% and 12%
  Population Tubulin-Different-Phenotype (%): 3% and 6%
  Total Cell Count: 370 and 175

## CCCOc1ccc2[nH]cc(C3=CCNCC3)c2n1.Cl
[1]
  Population Apoptotic (%): 80% and 87%
  Population Fragmented Nuclei (%): 31% and 13%
  Population Healthy Nuclei (%): 58% and 78%
  Population Hoechst High Intensity Objects (%): 2% and 1%
  Population Membrane Permeable-Phenotype (%): 2% and 11%
  Population Mitochondria Different-Phenotype (%): 1% and 7%
  Population Mitotic Cells (%): 19% and 12%
  Population Normal (%): 97% and 98%
  Population Pyknosed Nuclei (%): 9% and 8%
  Population Tubulin-Different-Phenotype (%): 1% and 5%
  Total Cell Count: 218 and 98
[2]
  Population Apoptotic (%): 86% and 60%
  Population Fragmented Nuclei (%): 24% and 17%
  Population Healthy Nuclei (%): 66% and 74%
  Population Hoechst High Intensity Objects (%): 4% and 0%
  Population Membrane Permeable-Phenotype (%): 6% and 12%
  Population Mitochondria Different-Phenotype (%): 5%
  Population Normal (%): 96% and 100%
  Population Pyknosed Nuclei (%): 8% and 7%
  Population Tubulin-Different-Phenotype (%): 3% and 6%
  Total Cell Count: 275 and 134
[3]
  Population Apoptotic (%): 70% and 90%
  Population Fragmented Nuclei (%): 27% and 18%
  Population Healthy Nuclei (%): 61% and 73%
  Population Hoechst High Intensity Objects (%): 1% and 2%
  Population Membrane Permeable-Phenotype (%): 6% and 3%
  Population Mitochondria Different-Phenotype (%): 1% and 3%
  Population Normal (%): 98% and 97%
  Population Pyknosed Nuclei (%): 10% and 8%
  Population Tubulin-Different-Phenotype (%): 3% and 2%
  Total Cell Count: 252 and 138
[4]
  Population Apoptotic (%): 92% and 72%
  Population Fragmented Nuclei (%): 25% and 14%
  Population Healthy Nuclei (%): 66% and 78%
  Population Hoechst High Intensity Objects (%): 3% and 0%
  Population Membrane Permeable-Phenotype (%): 5% and 11%
  Population Mitochondria Different-Phenotype (%): 3% and 2%
  Population Normal (%): 96% and 99%
  Population Pyknosed Nuclei (%): 8% and 6%
  Population Tubulin-Different-Phenotype (%): 3% and 4%
  Total Cell Count: 323 and 162
[5]
  Population Apoptotic (%): 91% and 75%
  Population Fragmented Nuclei (%): 19%
  Population Healthy Nuclei (%): 69% and 74%
  Population Hoechst High Intensity Objects (%): 2%
  Population Membrane Permeable-Phenotype (%): 5% and 9%
  Population Mitochondria Different-Phenotype (%): 3%
  Population Normal (%): 97%
  Population Pyknosed Nuclei (%): 10% and 6%
  Population Tubulin-Different-Phenotype (%): 1% and 3%
  Total Cell Count: 350 and 183
[6]
  Population Apoptotic (%): 100% and 94%
  Population Fragmented Nuclei (%): 18% and 13%
  Population Healthy Nuclei (%): 75% and 78%
  Population Hoechst High Intensity Objects (%): 4% and 0%
  Population Membrane Permeable-Phenotype (%): 5% and 6%
  Population Mitochondria Different-Phenotype (%): 2% and 3%
  Population Mitotic Cells (%): 0% and 5%
  Population Normal (%): 95% and 99%
  Population Pyknosed Nuclei (%): 6% and 7%
  Population Tubulin-Different-Phenotype (%): 3%
  Total Cell Count: 423 and 243

## Br.CS(=O)(=O)Nc1c(O)ccc2c1CCCC2C1=NCCN1 (stereo not given)
[1]
  Population Apoptotic (%): 63% and 80%
  Population Fragmented Nuclei (%): 20% and 13%
  Population Healthy Nuclei (%): 75% and 82%
  Population Hoechst High Intensity Objects (%): 2% and 0%
  Population Membrane Permeable-Phenotype (%): 3% and 5%
  Population Mitochondria Different-Phenotype (%): 2% and 1%
  Population Mitotic Cells (%): 36% and 20%
  Population Normal (%): 97% and 100%
  Population Pyknosed Nuclei (%): 3%
  Population Tubulin-Different-Phenotype (%): 2% and 1%
  Total Cell Count: 288 and 151
[2]
  Population Apoptotic (%): 69% and 100%
  Population Fragmented Nuclei (%): 36% and 22%
  Population Healthy Nuclei (%): 57% and 75%
  Population Hoechst High Intensity Objects (%): 1% and 0%
  Population Membrane Permeable-Phenotype (%): 8% and 6%
  Population Mitochondria Different-Phenotype (%): 0% and 6%
  Population Normal (%): 98% and 100%
  Population Pyknosed Nuclei (%): 6% and 2%
  Population Tubulin-Different-Phenotype (%): 1%
  Total Cell Count: 215 and 84
[3]
  Population Apoptotic (%): 76% and 92%
  Population Fragmented Nuclei (%): 18% and 14%
  Population Healthy Nuclei (%): 73% and 78%
  Population Hoechst High Intensity Objects (%): 2% and 1%
  Population Membrane Permeable-Phenotype (%): 3% and 7%
  Population Mitochondria Different-Phenotype (%): 2%
  Population Normal (%): 97% and 98%
  Population Pyknosed Nuclei (%): 7%
  Population Tubulin-Different-Phenotype (%): 2% and 4%
  Total Cell Count: 341 and 185
[4]
  Population Apoptotic (%): 86% and 100%
  Population Fragmented Nuclei (%): 31% and 16%
  Population Healthy Nuclei (%): 62% and 80%
  Population Hoechst High Intensity Objects (%): 2% and 0%
  Population Membrane Permeable-Phenotype (%): 5% and 3%
  Population Mitochondria Different-Phenotype (%): 1% and 4%
  Population Mitotic Cells (%): 13% and 0%
  Population Normal (%): 97% and 100%
  Population Pyknosed Nuclei (%): 6% and 2%
  Population Tubulin-Different-Phenotype (%): 2% and 3%
  Total Cell Count: 240 and 103
[5]
  Population Apoptotic (%): 74% and 81%
  Population Fragmented Nuclei (%): 14% and 13%
  Population Healthy Nuclei (%): 78% and 76%
  Population Hoechst High Intensity Objects (%): 1%
  Population Membrane Permeable-Phenotype (%): 2% and 5%
  Population Mitochondria Different-Phenotype (%): 2%
  Population Mitotic Cells (%): 25% and 18%
  Population Normal (%): 98%
  Population Pyknosed Nuclei (%): 6% and 10%
  Population Tubulin-Different-Phenotype (%): 2% and 1%
  Total Cell Count: 484 and 253
[6]
  Population Apoptotic (%): 90% and 100%
  Population Fragmented Nuclei (%): 23% and 17%
  Population Healthy Nuclei (%): 70% and 74%
  Population Hoechst High Intensity Objects (%): 1% and 0%
  Population Membrane Permeable-Phenotype (%): 5% and 3%
  Population Mitochondria Different-Phenotype (%): 1% and 6%
  Population Mitotic Cells (%): 10% and 0%
  Population Normal (%): 98% and 100%
  Population Pyknosed Nuclei (%): 6% and 7%
  Population Tubulin-Different-Phenotype (%): 2%
  Total Cell Count: 333 and 152
